Data on two molecules can be found in paper PMC11624666 (Drug Design, Development and Therapy, 2024).

In general, Tmax refers to the time at which the peak concentration occurs. By half-life is commonly meant the time in which the quantity being followed falls by half. A low value points to rapid decline.

The structures appear in SMILES notation. Like-named read-outs stand apart in the source and are kept apart here. A value given as a limit tells only on which side of the number the result lay.

The format of series [1] is in vivo, healthy Chinese male subjects. Conditions: male, human, plasma, po, 150 mg. The procedure, abridged:
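Two-sequence (TR/RT), two-period randomised crossover in 44 healthy males (18–50 y, BMI 19–26 kg/m2, ≥50 kg) with a 7-day washout. Each period: single oral 150 mg tablet (test or reference) under fasting, with fasting kept ≥4 h post-dose. Plasma spun at 1700 g, 10 min, 2–8°C, stored at −80°C. Assay: protein precipitation, HPLC-MS/MS, positive ion mode, calibration 10.0–5000 ng/mL.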

The next series is described as follows: Effect of food: fed. Conditions: 150 mg; P < 0.05. The class given is in vivo, healthy Chinese male subjects.
For series [2] the following is noted: previous studies; cited from earlier work.
For series [3] the following is noted: ref summary of product characteristics of olaparib; cited from earlier work.
Series [4] in a line: Safety monitoring over Part A, Part B and Part C. The class given is in vivo. The settings on record: healthy Chinese male subjects, single dose 100 mg or 150 mg. The procedure, abridged:
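Single oral dose in a randomized two-sequence (TR/RT) crossover, two periods, 7-day washout. Part A: 100 mg fasting (n = 14). Part B: 150 mg fasting (n = 44). Part C: 150 mg after a high-fat breakfast (n = 44). TEAEs, both subject-reported and investigator-observed including lab values, were collected throughout and graded by CTCAE 5.0. Monitoring covered physical exams, vital signs, laboratory tests, 12-lead ECG and CT scans.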

The conditions of series [5]: patients; cited from earlier work.
The conditions of series [6]: Chinese patients, cited from earlier work.
For series [7] the following is noted: Japanese patients, 300 mg single dosing; cited from earlier work.
For series [8] the following is noted: FDA Adverse Event Reporting System, cited from earlier work.
For series [9] the following is noted: six clinical pharmacology studies; cited from earlier work.

Turning to `O=C(c1cc(Cc2n[nH]c(=O)c3ccccc23)ccc1F)N1CCN(C(=O)C2CC2)CC1` [olaparib], in series [1], the Tmax came out at 1.5 h and the half-life is 5.94 h. Besides, in the series “Effect of food: fed”, the “difference in Tmax, fed vs fasting state” value is recorded as “significantly prolonged”. Further, in series [2], the “inter-individual variation in the AUC” value was 55–57%. Besides, in series [3], the “Tmax delayed by high-fat, high-calorie meal” value was 2.5 h and the “mean AUC increased by high-fat, high-calorie meal” value is listed as “approximately 8%”. Moreover, in [4], the tolerability result is on record as “well tolerated”. For the same molecule, in series [5], the “first nausea, time after treatment initiation” value is listed as no more than 1 month; the “first vomiting, time after treatment initiation” value is listed as no more than 2 months; the “median time to first occurrence of anemia” value is on record as “approximately 4 weeks”. Besides, in [6] (100 mg single dosing), the “arithmetic mean t1/2” value was 7.17 h and the “median Tmax” value is 1.95 h. Also, in series [6] (300 mg single dosing), the “arithmetic mean t1/2” value is listed as 6.52 h. For the same molecule, in series [7], the “arithmetic mean t1/2” value is 9.43 h and the “median Tmax” value is recorded as 1.98 h. Further, the “adverse events received related to olaparib” value in series [8] (2008 through first quarter of 2023) was 10,957. In addition, the “adverse events connected to genotoxicity” value in series [8] is recorded as “no adverse events”.

Take `O=C(c1cc(Cc2n[nH]c(=O)c3ccccc23)ccc1F)N1CCn2nc(C(F)(F)F)nc2C1` [fluzoparib]: in series [9], the “tolerability in healthy individuals” value was “well tolerated”.
